For data set [1], the system named is Lymphocyte. Kind of data set: Anti-ferroptotic activity in FRDA patient-derived Lymphocyte assessed as reduction in RSL3-induced lipid peroxidation incubated for overnight followed by RSL3 stimulation and measured after 90 mins by FACS analysis. Type of data set: functional, cell-based. As to conditions: Homo sapiens, 1.5 h. The method in brief:
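FRDA patient lymphocytes pretreated with a range of concentrations, then challenged with RSL3 (GPX4 inhibitor) at 2 μM; lipid peroxidation read with the C11-BODIPY581/591 fluorescent probe. EC50 taken from dose–response curves by nonlinear regression fit.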
(Flow cytometry measures light scatter and fluorescence of single cells or particles in a stream.)

In data set [2] the test system is Lymphocyte. Briefly: Cytotoxicity against FRDA patient-derived lymphocyte at 0.25 to 2.5 uM incubated for 24 to 48 hrs by flow cytometry analysis. Type of data set: cell-based. Particulars: human, dose 0.25-2.5 µM, time 24-48 hrs. The method in brief:
(§1)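 FRDA lymphocytes kept 24 h in glucose-free medium with galactose to force reliance on mitochondrial ATP. Viability by flow cytometry with dual staining, calcein-AM for live and ethidium homodimer-1 for dead cells. Percent live cells taken from a two-dimensional color density dot plot. Duplicates run in two independent experiments.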

Data set [3] can be described thus: Inhibition of erastin-induced cell death in FRDA patient-derived fibroblast assessed as depletion of cellular ATP incubated for 12 hrs followed by erastin stimulation and measured after by luciferase-linked ATPase enzymatic assay. Type of data set: functional, tissue-based. Particulars: Homo sapiens. The gist of the method:
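Primary FRDA patient fibroblasts treated with compound, then challenged with erastin (cystine-glutamate exchange inhibitor, GSH depletion). Cell death read as depletion of cellular ATP by a luciferase-linked kit assay.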

Data set [4] deals with Lymphocyte. Briefly: Induction of ATP production in FRDA patient-derived lymphocyte at 2.5 uM incubated for 24 hrs by luciferase-linked ATPase enzymatic assay. Type of data set: functional, tissue-based. Particulars: Homo sapiens. The method in brief:
(§2)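 Total cellular ATP in cultured FRDA lymphocytes after 24 h with compound in glucose-free medium with 25 mM galactose, to force OXPHOS dependence. Tested range 100 nM–2.5 μM. Expressed as percent of total ATP relative to untreated control.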

The test system of data set [5] is Lymphocyte. Briefly: Induction of ATP production in FRDA patient-derived lymphocyte at 0.1 to 0.5 uM incubated for 24 hrs by luciferase-linked ATPase enzymatic assay. Type of data set: functional, tissue-based. As to conditions: Homo sapiens, dose microM 0.1-0.5, time 24.0 hrs. The gist of the method:
as §2

The test system of data set [6] is Lymphocyte. Kind of data set: Induction of mitochondria membrane potential depolarization in FRDA patient-derived lymphocyte at 2.5 uM incubated for 16 hrs by JC-1 probe based flow cytometry analysis. Type of data set: functional. As to conditions: Homo sapiens. The method in brief: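 Mitochondrial inner membrane potential in FRDA lymphocytes measured by flow cytometry with the ratiometric probe JC-1. Percent of cells with intact Δψm taken from a two-dimensional color density dot plot. Duplicates run in two independent runs.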

The next data set relates to HepG2. Briefly: Inhibition of ferroptosis in human HepG2 cells assessed as increase in pAMPK/AMPK ratio at 1 uM incubated for 24 hrs by Western blot analysis. Type of data set: functional, cell-based. The method in brief:
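HepG2 cells treated with or without compound. AMPK, p-AMPK and β-actin (loading control) detected by Western blot and quantified as p-AMPK/AMPK ratio. Triplicate experiments, mean ± SEM.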
In general terms: A western blot detects proteins with antibodies after separation by electrophoresis.

The subject of data set [7] is Lymphocyte. Kind of data set: Induction of ATP production in FRDA patient-derived lymphocyte at 0.1 and 0.25 uM incubated for 24 hrs by luciferase-linked ATPase enzymatic assay. Type of data set: functional, tissue-based. Particulars: Homo sapiens, dose microM 0.1-0.25, time 24.0 hrs. The method in brief:
as §2

Data set [8] has as its system Lymphocyte. Kind of data set: Cytotoxicity against FRDA patient-derived lymphocyte at 2.5 uM incubated for 24 to 48 hrs by flow cytometry analysis. Type of data set: cell-based. As to conditions: human, time 24-48 hrs. The method in brief: as §1
The test system of data set [9] is Lymphocyte. Kind of data set: Induction of ATP production in FRDA patient-derived lymphocyte at 0.1 uM incubated for 24 hrs by luciferase-linked ATPase enzymatic assay. Type of data set: functional, tissue-based. Particulars: Homo sapiens. The method in brief:
as §2

The subject of data set [10] is Lymphocyte. Briefly: Induction of ATP production in FRDA patient-derived lymphocyte at 0.1 to 2.5 uM incubated for 24 hrs by luciferase-linked ATPase enzymatic assay. Type of data set: functional, tissue-based. Particulars: Homo sapiens, dose microM 0.1-2.5, time 24.0 hrs. The method in brief: as §2
In data set [11] the test system is Lymphocyte. Briefly: Induction of ATP production in FRDA patient-derived lymphocyte incubated for 24 hrs by luciferase-linked ATPase enzymatic assay. Type of data set: functional, tissue-based. Particulars: Homo sapiens, dose microM 0.25-2.5, time 24.0 hrs. The method in brief: as §2

What is called EC50 is the concentration needed to bring the measured effect to its halfway point.

Active and inactive are the calls of the source. The rule behind the calls is not given here. Where only a bound is given, the exact number is not on record here.

Turning to `CCCCCCCCCCCCCCCCc1cc2nc3ccc(N(C)C)cc3sc-2cc1=O`, the EC50 in the data set with Lymphocyte [1] was 25 nM; in [3], 22 nM. Besides, the Activity entry in the data set on Lymphocyte [2] is “Non-Toxic”. Also, the outcome with Lymphocyte [4] was inactive. For the same compound, in the data set with Lymphocyte [5], the result was Active.
Consider `CN(C)c1ccc2nc3ccc(=O)cc-3sc2c1`, for which the figures for the EC50 (in the data set on Lymphocyte [1]; in [3]) were 26 nM and 27 nM, respectively. In addition, the outcome with Lymphocyte [6] was Active. Also, the “pAMPK/AMPK ratio increase (active/not active)” value with HepG2 was “Active”.
Consider `CCOC(=O)c1ccc(NC2CCCCC2)c(N)c1`, for which the EC50 in the data set with Lymphocyte [1] is 48 nM; in data set [3], 33 nM.
Turning to `CCCCCCCCCCCCCCCCc1cc2nc3ccc(N(C)C)cc3sc-2cc1=[N+](C)C.[I-]`, the results for the EC50 (in the data set on Lymphocyte [1]; in data set [3]) were 70 nM and 55 nM, respectively. Further, in the data set on Lymphocyte [2], the Activity result was “Non-Toxic”. The outcome in the data set on Lymphocyte [7] was Active. Moreover, the outcome in the data set with Lymphocyte [4] was inactive.
Take `Cc1c(C)c2c(c(C)c1O)CC[C@@](C)(CCC[C@H](C)CCC[C@H](C)CCCC(C)C)O2` [ALPHA-TOCOPHEROL]: the EC50 (in the data set with Lymphocyte [1]; in data set [3]) was greater than 500 nM throughout.
Take `CCCCCCCCc1cc2nc3ccc(N(C)C)cc3sc-2cc1=O`: the 50% effective concentration (EC50) came to 14 nM with Lymphocyte [1] and 15 nM in data set [3]. Further, the Activity result in the data set on Lymphocyte [8] is recorded as “Toxic”. Moreover, the result in the data set on Lymphocyte [6] and in the data set on Lymphocyte [9] was Active.
Turning to `CCCCCCCCc1cc2nc3ccc(N(C)C)cc3sc-2cc1=[N+](C)C.[I-]`, the EC50 was determined as 76 nM in the data set on Lymphocyte [1] and 39 nM in data set [3]. In addition, in the data set with Lymphocyte [10], the result was inactive. In addition, the Activity entry in the data set on Lymphocyte [8] is given as “Toxic”. Further, the result in the data set with Lymphocyte [6] was Active.
As to `CN(C)c1ccc2nc3ccc(N(C)C)cc3[s+]c2c1.[Cl-]` [METHYLENE BLUE ANHYDROUS], the half-maximal effective concentration (EC50) with Lymphocyte [1] turned out to be 88 nM; in [3], 43 nM. Besides, in the data set on Lymphocyte [8], the Activity result is “Toxic”.
As for `CN(C)c1ccc2nc3ccc(=[N+](C)C)cc-3sc2c1`, the result with Lymphocyte [6] and in the data set with Lymphocyte [9] was Active. Besides, the result in the data set with Lymphocyte [11] was inactive. In the data set with HepG2, the “pAMPK/AMPK ratio increase (active/not active)” value was “inactive”.
Take `CC(=O)N1c2ccc(N(C)C)cc2Sc2cc(N(C)C)ccc21`: the EC50 in the data set on Lymphocyte [1] was greater than 2500 nM.
Regarding `CCCCCCCCCCCCc1cc2nc3ccc(N(C)C)cc3sc-2cc1=O`, the results for the EC50 (with Lymphocyte [1]; in data set [3]) were 16 nM and 15 nM, respectively. Also, the Activity result with Lymphocyte [2] is given as “Non-Toxic”. Besides, the outcome in the data set on Lymphocyte [6] and in the data set on Lymphocyte [5] was Active. Also, the result in the data set on Lymphocyte [4] was inactive.
Regarding `CCCCCCCCCc1cc2nc3ccc(N(C)C)cc3sc-2cc1=[N+](C)C.[I-]`, the figures for the EC50 (with Lymphocyte [1]; in [3]) were 53 nM and 37 nM, respectively. The result in the data set with Lymphocyte [10] was inactive. Besides, the Activity result in the data set on Lymphocyte [8] is listed as “Toxic”. Further, in the data set on Lymphocyte [6], the outcome was Active.
In the case of `CCCCCCCCCCc1cc2nc3ccc(N(C)C)cc3sc-2cc1=[N+](C)C.[I-]`, the EC50 was found to be 38 nM in the data set with Lymphocyte [1] and 29 nM in data set [3]. In addition, in the data set with Lymphocyte [10], the outcome was inactive. The Activity result with Lymphocyte [8] is “Toxic”. Besides, the outcome in the data set with Lymphocyte [6] was Active. Moreover, the “pAMPK/AMPK ratio increase (active/not active)” value with HepG2 was “Active”.
As to `CCCCCCCCCCc1cc2nc3ccc(N(C)C)cc3sc-2cc1=O`, the EC50 with Lymphocyte [1] came to 9 nM; in data set [3], 10 nM. The Activity entry in the data set with Lymphocyte [8] is recorded as “Toxic”. Moreover, the outcome in the data set with Lymphocyte [6] and in the data set on Lymphocyte [9] was Active. For the same compound, the “pAMPK/AMPK ratio increase (active/not active)” value in the data set with HepG2 is “Active”.
As to `CCCCCCCCCc1cc2nc3ccc(N(C)C)cc3sc-2cc1=O`, the EC50 in the data set on Lymphocyte [1] was 12 nM; in [3] it was 11 nM. Also, the Activity entry in the data set with Lymphocyte [8] is given as “Toxic”. For the same compound, the outcome in the data set on Lymphocyte [6] and in the data set on Lymphocyte [9] was Active.
In the case of `CCCCCCCCCCCCc1cc2nc3ccc(N(C)C)cc3sc-2cc1=[N+](C)C.[I-]`, the EC50 with Lymphocyte [1] was 54 nM; in data set [3] it was 35 nM. The Activity entry with Lymphocyte [8] is listed as “Toxic”. Moreover, in the data set with Lymphocyte [6], the result was Active.
Regarding `Clc1cccc(CNC2=Nc3ccccc3NC23CCNCC3)c1`, the EC50 (in the data set with Lymphocyte [1]; in data set [3]) was 22 nM each time.

These data come from ChEMBL document CHEMBL4725467, “Antiferroptotic Activity of Phenothiazine Analogues: A Novel Therapeutic Strategy for Oxidative Stress Related Disease” (ACS Med Chem Lett, 2020).
